{"source": "ChEMBL document CHEMBL4020828", "about": "“Design and Syntheses of Highly Potent Teixobactin Analogues against Staphylococcus aureus, Methicillin-Resistant Staphylococcus aureus (MRSA), and Vancomycin-Resistant Enterococci (VRE) in Vitro and in Vivo” (J Med Chem, 2018)", "type_in_all_cases": "functional", "key": {"Staphylococcus aureus [1]": {"system": "Staphylococcus aureus", "experiment": "Antibacterial activity against methicillin-sensitive Staphylococcus aureus after 24 hrs"}, "Staphylococcus aureus [2]": {"system": "Staphylococcus aureus", "experiment": "Antibacterial activity against methicillin-resistant Staphylococcus aureus after 24 hrs"}, "Staphylococcus aureus [3]": {"system": "Staphylococcus aureus", "experiment": "Antibacterial activity against methicillin-resistant Staphylococcus aureus ATCC 700699 after 24 hrs", "conditions": "ATCC 700699, 24 h"}, "Staphylococcus aureus [4]": {"system": "Staphylococcus aureus", "experiment": "Antibacterial activity against methicillin-resistant Staphylococcus aureus ATCC 33591 after 24 hrs", "conditions": "ATCC 33591, 24 h"}, "Enterococcus faecalis [5]": {"system": "Enterococcus faecalis", "experiment": "Antibacterial activity against vancomycin-resistant Enterococcus faecalis ATCC 700802 after 24 hrs", "conditions": "ATCC 700802, 24 h"}, "Staphylococcus aureus [6]": {"system": "Staphylococcus aureus", "experiment": "Antibacterial activity against methicillin-resistant Staphylococcus aureus isolate 21455 after 24 hrs", "conditions": "isolate 21455, 24 h"}, "Enterococcus faecalis [7]": {"system": "Enterococcus faecalis", "experiment": "Antibacterial activity against vancomycin-resistant Enterococcus faecalis ATCC 29212 after 24 hrs", "conditions": "ATCC 29212, 24 h"}, "Staphylococcus aureus [8]": {"system": "Staphylococcus aureus", "experiment": "Antibacterial activity against methicillin-resistant Staphylococcus aureus isolate 42412 after 24 hrs", "conditions": "isolate 42412, 24 h"}, "Staphylococcus aureus [9]": {"system": "Staphylococcus aureus", "experiment": "Antibacterial activity against methicillin-sensitive Staphylococcus aureus"}, "Staphylococcus aureus [10]": {"system": "Staphylococcus aureus", "experiment": "Antibacterial activity against methicillin-resistant Staphylococcus aureus USA300"}, "[11]": {"system": "Staphylococcus epidermidis", "experiment": "Antibacterial activity against Staphylococcus epidermidis"}, "Staphylococcus aureus [12]": {"system": "Staphylococcus aureus", "experiment": "Antibacterial activity against methicillin-resistant Staphylococcus aureus"}, "Staphylococcus aureus [13]": {"system": "Staphylococcus aureus", "experiment": "(§1) Antibacterial activity against Staphylococcus aureus ATCC 29213 infected in C57BL6 mouse cornea assessed as decrease in log bacterial load/tissue at 0.3% administered tropically 2 times on day 1, 4 times on day 2 and 2 times on day 3 starting from 6 hrs post infection measured 48 hrs post last dose", "in_short": "(§2)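 Mouse corneal epithelium scratched with a scalpel, then infected with 15 µl of 6×10⁶ CFU/ml S. aureus ATCC 29213. From 6 h p.i., 15 µl of PBS vehicle, 0.3% w/v peptide in PBS or 0.3% moxifloxacin was applied, 8 doses total. Outcomes were slit-lamp examination, AS-OCT corneal thickness and CFU counts of harvested corneas (mean log₁₀ CFU/tissue ± SEM).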"}, "Staphylococcus aureus [14]": {"system": "Staphylococcus aureus", "experiment": "as §1, with “conjunctival chemosis” for “log bacterial load/tissue”, “dose by slit-lamp photography” for “dose”", "in_short": "as §2"}, "Staphylococcus aureus [15]": {"system": "Staphylococcus aureus", "experiment": "as §1, with “mean corneal thickness” for “decrease in log bacterial load/tissue”, “dose by AS-OCT method (reference value: 186.2 +/- 17.5 micrometer)” for “dose”", "in_short": "as §2"}, "Staphylococcus aureus [16]": {"system": "Staphylococcus aureus", "experiment": "as §1, with “corneal infiltrates” for “log bacterial load/tissue”, “dose by slit-lamp photography” for “dose”", "in_short": "as §2"}, "Staphylococcus aureus [17]": {"system": "Staphylococcus aureus", "experiment": "as §1, with “mean corneal thickness” for “decrease in log bacterial load/tissue”, “24” for “48”, “dose by AS-OCT method (reference value: 151.7 +/- 12.7 micrometer)” for “dose”", "in_short": "as §2"}}, "note": "The source made the active and inactive calls. No cut-off for these calls is given here.", "data": [{"smiles": "CC[C@@H](C)[C@@H](NC(=O)[C@@H](CCC(N)=O)NC(=O)[C@H](CO)NC(=O)[C@@H](NC(=O)[C@@H](Cc1ccccc1)NC)[C@@H](C)CC)C(=O)N[C@H](C(=O)N[C@@H](CO)C(=O)N[C@H]1C(=O)N[C@@H](C)C(=O)N[C@@H](CC(C)C)C(=O)N[C@@H]([C@@H](C)CC)C(=O)O[C@H]1C)[C@@H](C)CC", "values": [{"measurement": "MIC", "setting": "Staphylococcus aureus [1]", "value": 0.063, "unit": "µg/mL"}, {"measurement": "MIC", "setting": "Staphylococcus aureus [2]", "value": 0.25, "unit": "µg/mL"}, {"measurement": "MIC", "setting": "Staphylococcus aureus [3]", "value": 0.25, "unit": "µg/mL"}, {"measurement": "MIC", "setting": "Staphylococcus aureus [4]", "value": 0.25, "unit": "µg/mL"}, {"measurement": "MIC", "setting": "Enterococcus faecalis [5]", "value": 0.25, "unit": "µg/mL"}, {"measurement": "MIC", "setting": "Staphylococcus aureus [6]", "value": "< 0.0625", "unit": "µg/mL"}, {"measurement": "MIC", "setting": "Enterococcus faecalis [7]", "value": 0.25, "unit": "µg/mL"}, {"measurement": "MIC", "setting": "Staphylococcus aureus [8]", "value": "< 0.0625", "unit": "µg/mL"}]}, {"smiles": "CC[C@@H](C)[C@@H](NC(=O)[C@@H](CCC(N)=O)NC(=O)[C@H](CO)NC(=O)[C@@H](NC(=O)[C@@H](Cc1ccccc1)NC)[C@@H](C)CC)C(=O)N[C@H](C(=O)N[C@@H](CO)C(=O)N[C@H]1C(=O)N[C@@H](C)C(=O)N[C@@H](CCCCNC(=N)N)C(=O)N[C@@H]([C@@H](C)CC)C(=O)O[C@H]1C)[C@@H](C)CC", "values": [{"measurement": "MIC", "setting": "Staphylococcus aureus [9]", "value": 1, "unit": "µg/mL"}, {"measurement": "MIC", "setting": "Staphylococcus aureus [10]", "value": 2, "unit": "µg/mL"}, {"measurement": "MIC", "setting": "[11]", "value": 1, "unit": "µg/mL"}]}, {"smiles": "CC[C@@H](C)[C@@H](NC(=O)[C@@H](CCC(N)=O)NC(=O)[C@H](CO)NC(=O)[C@@H](NC(=O)[C@@H](Cc1ccccc1)NC)[C@@H](C)CC)C(=O)N[C@H](C(=O)N[C@@H](CO)C(=O)N[C@H]1C(=O)N[C@@H](C)C(=O)N[C@@H](CCCNC(=N)N)C(=O)N[C@@H]([C@@H](C)CC)C(=O)O[C@H]1C)[C@@H](C)CC", "values": [{"measurement": "MIC", "setting": "Staphylococcus aureus [9]", "value": 2, "unit": "µg/mL"}, {"measurement": "MIC", "setting": "Staphylococcus aureus [12]", "value": 2, "unit": "µg/mL"}]}, {"smiles": "CC[C@@H](C)[C@@H](NC(=O)[C@@H](CCC(N)=O)NC(=O)[C@H](CO)NC(=O)[C@@H](NC(=O)[C@@H](Cc1ccccc1)NC)[C@@H](C)CC)C(=O)N[C@H](C(=O)N[C@@H](CO)C(=O)N[C@H]1C(=O)N[C@@H](C)C(=O)N[C@@H](CCCCN)C(=O)N[C@@H]([C@@H](C)CC)C(=O)O[C@H]1C)[C@@H](C)CC", "values": [{"measurement": "MIC", "setting": "Staphylococcus aureus [12]", "value": 1, "unit": "µg/mL"}, {"measurement": "MIC", "setting": "[11]", "value": "0.5 to 1", "unit": "µg/mL"}]}, {"smiles": "CC[C@@H](C)[C@@H](NC(=O)[C@@H](CCC(N)=O)NC(=O)[C@H](CO)NC(=O)[C@@H](NC(=O)[C@@H](Cc1ccccc1)NC)[C@@H](C)CC)C(=O)N[C@H](C(=O)N[C@@H](CO)C(=O)N[C@H]1C(=O)N[C@@H](C)C(=O)N[C@@H](C(C)C)C(=O)N[C@@H]([C@@H](C)CC)C(=O)O[C@H]1C)[C@@H](C)CC", "values": [{"measurement": "MIC", "setting": "Staphylococcus aureus [1]", "value": 0.25, "unit": "µg/mL"}, {"measurement": "MIC", "setting": "Staphylococcus aureus [2]", "value": 0.5, "unit": "µg/mL"}]}, {"smiles": "CCC(C)[C@@H]1NC(=O)[C@H](C)NC(=O)[C@H](NC(=O)[C@H](CO)NC(=O)[C@@H](NC(=O)[C@H](NC(=O)[C@@H](CCC(N)=O)NC(=O)[C@H](CO)NC(=O)[C@@H](NC(=O)[C@@H](Cc2ccccc2)NC)[C@@H](C)CC)[C@H](C)CC)[C@@H](C)CC)[C@H](C)OC(=O)[C@H]([C@@H](C)CC)NC1=O", "note": "(some centres undefined)", "values": [{"measurement": "MIC", "setting": "Staphylococcus aureus [1]", "value": 0.063, "unit": "µg/mL"}, {"measurement": "MIC", "setting": "Staphylococcus aureus [2]", "value": 0.25, "unit": "µg/mL"}]}, {"smiles": "COc1c(N2C[C@@H]3CCCN[C@@H]3C2)c(F)cc2c(=O)c(C(=O)O)cn(C3CC3)c12", "note": "[MOXIFLOXACIN]", "values": [{"measurement": "Activity", "setting": "Staphylococcus aureus [13]", "value": 3.7, "unit": "log10CFU"}, {"measurement": "Activity", "setting": "Staphylococcus aureus [14]", "value": "Active"}, {"measurement": "Activity", "setting": "Staphylococcus aureus [15]", "value": 140.3, "unit": "um"}, {"measurement": "Activity", "setting": "Staphylococcus aureus [16]", "value": "Active"}, {"measurement": "Activity", "setting": "Staphylococcus aureus [17]", "value": 124.2, "unit": "um"}]}]}
